Assay results from ChEMBL document CHEMBL1800061 (J Med Chem, 2010).
Activity calls are given as the source filed them. The calls are words filed in the database; no cut-off is given here.

Columns and labels:
[1] = AUC (0 to last) in mouse at 10 mg/kg, po; assay type: ADME, organism-based; design: dose 10 mg/kg, route oral, time 0 - last; details: plasma
How it was run: (§1)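 Mice given 10 mg/kg by the ip, iv or oral route. Plasma levels were measured at 8 time points, with 3 animals per route for po and iv. Parameters came from a noncompartmental model. AUCINF was extrapolated to infinity, and bioavailability was calculated from AUCINF. The terminal slope used 3 points.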

[2] = target: G1/S-specific cyclin-D1 (Homo sapiens) (UniProt P24385); assay: Inhibition of cyclin D1 in human HCT116 cells assessed as decrease in protein level at 1 umol/L after 24 hrs by immunoblotting analysis; assay type: cell-based; details: HCT-116
How it was run: (§2)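 HCT116 colon cancer cells were kept in DMEM with 10% FCS. Cells (8×10^5) were plated, dosed 24 h later, and exposed for 4 or 24 h. Whole-cell lysates were made in RIPA buffer with phosphatase and protease inhibitor cocktails and normalised by BCA protein assay. They were immunoblotted for phospho-sites, total proteins and cyclins.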

[3] = target: T1, Mitogen-activated protein kinase 3 (Homo sapiens, UniProt P27361); assay: Inhibition of ERK1 at 0.1 uM
[4] = target: Serine/threonine-protein kinase pim-3 (Homo sapiens) (UniProt Q86V86); assay: Inhibition of PIM3 assessed as residual enzyme activity at 10 uM
[5] = target: T2, Calcium/calmodulin-dependent protein kinase kinase 2 (Homo sapiens, UniProt Q96RR4); assay: Inhibition of CAMKKbeta assessed as residual enzyme activity at 10 uM
Target sequence in this assay (Q96RR4 2-588 limits assumed): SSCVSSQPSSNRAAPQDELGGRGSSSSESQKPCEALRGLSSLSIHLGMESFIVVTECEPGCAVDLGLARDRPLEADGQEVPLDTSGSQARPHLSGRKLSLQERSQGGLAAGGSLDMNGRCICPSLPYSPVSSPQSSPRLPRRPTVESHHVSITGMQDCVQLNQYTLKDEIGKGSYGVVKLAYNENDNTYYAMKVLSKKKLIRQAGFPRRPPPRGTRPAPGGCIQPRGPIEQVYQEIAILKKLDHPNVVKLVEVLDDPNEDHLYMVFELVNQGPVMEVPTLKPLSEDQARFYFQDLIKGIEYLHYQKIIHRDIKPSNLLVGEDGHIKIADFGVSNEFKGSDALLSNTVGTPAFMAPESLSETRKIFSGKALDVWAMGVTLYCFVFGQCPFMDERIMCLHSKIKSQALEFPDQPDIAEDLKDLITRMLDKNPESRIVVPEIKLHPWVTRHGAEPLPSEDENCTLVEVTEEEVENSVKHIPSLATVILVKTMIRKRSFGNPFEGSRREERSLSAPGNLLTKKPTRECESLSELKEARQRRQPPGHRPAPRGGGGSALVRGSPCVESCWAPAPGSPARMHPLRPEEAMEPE

[6] = target: MAP/microtubule affinity-regulating kinase 3 (Homo sapiens) (UniProt P27448); assay: Inhibition of MARK3 assessed as residual enzyme activity at 10 uM
[7] = target: Cyclin-dependent kinase 1 (Homo sapiens) (UniProt P06493); assay: Inhibition of CDK1-mediated phosphorylation of RB protein in human HCT116 cells after 4 hrs by immunoblotting analysis; assay type: cell-based; details: HCT-116; how it was run: as §2
[8] = test system: Mus musculus; assay: Inhibition of cyclin-dependent kinase substrate […] phosphorylation in nude BALB/c mouse PBMC at 100 mg/kg, po measured after 6 hrs by immunostaining and flow cytometric analysis; assay type: functional, organism-based; design: dose 100 mg/kg
How it was run: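 Female nu/nu-BALB/c athymic nude mice (7 weeks old) given a single oral gavage dose in 28% PEG300/5% dimethylacetamide/10% HPB cyclodextrin in water. PBMC were isolated from cardiac blood after red-cell lysis, then fixed, permeabilized and stained with primary antibodies (1:100, 1 h, RT) and an Alexa Fluor 488 secondary (1:200, 1 h). Read-out was flow cytometry; n=4 (n=3 at 100 mg/kg).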

[9] = target: T3, Casein kinase I isoform alpha (Homo sapiens, UniProt P48729); assay: Inhibition of CK1
Target sequence in this assay (P48729 whole entry, canonical isoform): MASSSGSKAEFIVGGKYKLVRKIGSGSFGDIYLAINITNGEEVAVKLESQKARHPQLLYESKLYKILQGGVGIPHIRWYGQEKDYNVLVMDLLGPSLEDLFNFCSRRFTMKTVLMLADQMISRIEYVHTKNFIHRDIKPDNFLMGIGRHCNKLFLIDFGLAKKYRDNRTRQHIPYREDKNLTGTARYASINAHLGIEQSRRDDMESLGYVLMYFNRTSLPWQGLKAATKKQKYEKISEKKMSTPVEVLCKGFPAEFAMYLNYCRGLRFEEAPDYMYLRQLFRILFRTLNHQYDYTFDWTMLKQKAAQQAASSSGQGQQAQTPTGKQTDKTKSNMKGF

[10] = target: Tyrosine-protein kinase Lck (Homo sapiens) (UniProt P06239); assay: Inhibition of Lck assessed as residual enzyme activity at 10 uM
[11] = Metabolic stability in human liver microsomes as compound remaining at 1 uM; assay type: ADME, Microsome; details: read-out: Stability
How it was run: (§3)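 Liver microsomes, test compound at 1 μM with NADP 1 mM, G6P 5 mM and G6PDHase 1 U/mL, in 0.6% methanol and 0.6% acetonitrile. Incubated 0 and 60 min at 37 °C. Reported as percent parent remaining, mean (range), n=2.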

[12] = target: MAP kinase-interacting serine/threonine-protein kinase 2 (Homo sapiens) (UniProt Q9HBH9); assay: Inhibition of MNK2 assessed as residual enzyme activity at 10 uM
[13] = target: T2, Calcium/calmodulin-dependent protein kinase kinase 2; assay: Inhibition of CAMKKbeta at 0.1 uM
Target sequence in this assay (Q96RR4 2-588 limits assumed): as the sequence (Q96RR4 2-588 limits assumed) above

[14] = AUC (0 to last) in mouse at 10 mg/kg, ip; assay type: ADME, organism-based; design: time 0 - last, dose 10 mg/kg, route intraperitoneal; details: plasma; how it was run: as §1
[15] = target: Cyclin-dependent kinase 9 (Homo sapiens) (UniProt P50750); assay: Inhibition of CDK9-mediated phosphorylation at Ser2 in C-terminal domain of RNA polymerase 2 in human HCT116 cells after 4 hrs by immunoblotting analysis; assay type: cell-based; details: HCT-116; how it was run: as §2
[16] = Inhibition of PKBbeta assessed as residual enzyme activity at 10 uM
[17] = target: T1, Mitogen-activated protein kinase 3; assay: Inhibition of ERK1
[18] = target: Protein kinase C alpha type (Homo sapiens) (UniProt P17252); assay: Inhibition of PKCalpha assessed as residual enzyme activity at 10 uM
[19] = test system: MDA-MB-231; assay: Antiproliferative activity against human MDA-MB-231 cells after 72 hrs by sulforhodamine B assay; assay type: functional; details: MDA-MB-231, 72 h
How it was run: (§4)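 Cell lines were grown in DMEM with 10% FCS and treated with increasing concentrations for 72 h. Growth was read by sulforhodamine B staining and GI50 was derived. Values are means of at least three replicates with SD.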

[20] = target: Serine/threonine-protein kinase N2 (Homo sapiens) (UniProt Q16513); assay: Inhibition of PRK2 assessed as residual enzyme activity at 10 uM
[21] = test system: HCT-116; assay: Antiproliferative activity against human HCT116 cells after 72 hrs by sulforhodamine B assay; assay type: functional; details: HCT-116, 72 h; how it was run: as §4
[22] = target: Serine/threonine-protein kinase TBK1 (Homo sapiens) (UniProt Q9UHD2); assay: Inhibition of TBK1 assessed as residual enzyme activity at 10 uM
[23] = Oral bioavailability in mouse at 10 mg/kg; assay type: ADME, organism-based; details: in vivo
[24] = target: Maternal embryonic leucine zipper kinase (Homo sapiens) (UniProt Q14680); assay: Inhibition of MELK assessed as residual enzyme activity at 10 uM
[25] = Plasma protein binding in human at 10 uM; assay type: ADME, cell-free; details: read-out: PPB (converted)
How it was run: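 Plasma protein binding in human and mouse plasma, test concentration 10 μM. Reported as percent bound, mean (range).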

[26] = target: T3, Casein kinase I isoform alpha; assay: Inhibition of CK1 assessed as residual enzyme activity at 10 uM
Target sequence in this assay (P48729 2-337 limits assumed): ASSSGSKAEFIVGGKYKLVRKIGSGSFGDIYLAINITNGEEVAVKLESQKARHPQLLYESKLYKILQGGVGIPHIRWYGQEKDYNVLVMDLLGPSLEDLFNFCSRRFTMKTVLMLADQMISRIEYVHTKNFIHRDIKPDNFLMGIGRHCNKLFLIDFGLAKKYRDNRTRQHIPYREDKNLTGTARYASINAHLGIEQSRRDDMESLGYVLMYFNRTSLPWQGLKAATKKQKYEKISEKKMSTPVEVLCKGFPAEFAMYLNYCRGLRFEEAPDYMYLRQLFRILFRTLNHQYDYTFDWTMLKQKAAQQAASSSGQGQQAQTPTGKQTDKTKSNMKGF

[27] = target: T2, Calcium/calmodulin-dependent protein kinase kinase 2; assay: Inhibition of CAMKKbeta
[28] = target: Mitogen-activated protein kinase 1 (Homo sapiens, UniProt P28482); assay: Inhibition of ERK2
[29] = Metabolic stability in mouse liver microsomes as compound remaining at 1 uM; assay type: ADME, Microsome; details: read-out: Stability; how it was run: as §3
[30] = target: G1/S-specific cyclin-D1 (Homo sapiens) (UniProt P24385); assay: Inhibition of cyclin D1-mediated phosphorylation of RB protein in human HCT116 cells after 4 hrs by immunoblotting analysis; assay type: cell-based; details: HCT-116
How it was run: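 HCT116 cells grown in DMEM with 10% FCS were plated at 8×10^5 per dish and treated after 24 h with compound in DMSO. Lysis was done 4 h later in RIPA buffer with phosphatase and protease inhibitor cocktails, and protein was quantified by BCA. Whole-cell lysates were immunoblotted for phospho-RB (Ser-780, Ser-795, Ser-801, Ser-807/811, Thr-821) and RNA polymerase II CTD Ser-2.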

[31] = target: Serine/threonine-protein kinase Chk1 (Homo sapiens) (UniProt O14757); assay: Inhibition of CHK1 assessed as residual enzyme activity at 10 uM
[32] = target: Serine/threonine-protein kinase PLK1 (Homo sapiens) (UniProt P53350); assay: Inhibition of PLK1 assessed as residual enzyme activity at 10 uM
[33] = test system: MCF7; assay: Antitumor activity against human MCF7 cells xenografted in nude BALB/c mouse assessed as decrease in tumor volume at 5 mg/kg, ip bid for 14 days relative to control on day 1; assay type: functional; details: route intraperitoneal
How it was run: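 Randomised nude mice bearing MCF-7 tumours were injected intraperitoneally twice daily with 5 or 10 mg/kg (10 or 20 mg/kg/day) for 14 days. The control group received vehicle. Tumour volume was expressed relative to each animal's own day 1 volume.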

Sequence of G1/S-specific cyclin-D1 (Homo sapiens) (P24385 whole entry): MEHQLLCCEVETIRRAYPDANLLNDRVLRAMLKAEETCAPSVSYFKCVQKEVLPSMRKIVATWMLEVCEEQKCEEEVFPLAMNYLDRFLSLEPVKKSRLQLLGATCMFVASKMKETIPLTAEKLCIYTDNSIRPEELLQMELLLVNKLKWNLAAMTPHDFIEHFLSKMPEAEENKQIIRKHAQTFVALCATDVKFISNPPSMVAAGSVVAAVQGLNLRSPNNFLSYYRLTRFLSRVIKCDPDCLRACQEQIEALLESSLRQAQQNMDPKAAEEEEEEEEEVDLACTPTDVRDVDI
T1 sequence (P27361 whole entry): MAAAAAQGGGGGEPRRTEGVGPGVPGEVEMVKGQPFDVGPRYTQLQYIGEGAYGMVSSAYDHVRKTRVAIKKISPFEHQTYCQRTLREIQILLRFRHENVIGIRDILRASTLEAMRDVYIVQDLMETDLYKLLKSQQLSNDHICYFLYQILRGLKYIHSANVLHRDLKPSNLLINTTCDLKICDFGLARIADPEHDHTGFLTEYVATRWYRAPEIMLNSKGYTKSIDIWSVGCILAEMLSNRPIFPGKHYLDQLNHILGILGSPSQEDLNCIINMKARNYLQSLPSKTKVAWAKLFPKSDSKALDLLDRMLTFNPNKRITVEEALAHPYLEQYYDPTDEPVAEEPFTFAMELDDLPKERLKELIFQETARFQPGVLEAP
Sequence of Maternal embryonic leucine zipper kinase (Homo sapiens) (Q14680 whole entry, looked up): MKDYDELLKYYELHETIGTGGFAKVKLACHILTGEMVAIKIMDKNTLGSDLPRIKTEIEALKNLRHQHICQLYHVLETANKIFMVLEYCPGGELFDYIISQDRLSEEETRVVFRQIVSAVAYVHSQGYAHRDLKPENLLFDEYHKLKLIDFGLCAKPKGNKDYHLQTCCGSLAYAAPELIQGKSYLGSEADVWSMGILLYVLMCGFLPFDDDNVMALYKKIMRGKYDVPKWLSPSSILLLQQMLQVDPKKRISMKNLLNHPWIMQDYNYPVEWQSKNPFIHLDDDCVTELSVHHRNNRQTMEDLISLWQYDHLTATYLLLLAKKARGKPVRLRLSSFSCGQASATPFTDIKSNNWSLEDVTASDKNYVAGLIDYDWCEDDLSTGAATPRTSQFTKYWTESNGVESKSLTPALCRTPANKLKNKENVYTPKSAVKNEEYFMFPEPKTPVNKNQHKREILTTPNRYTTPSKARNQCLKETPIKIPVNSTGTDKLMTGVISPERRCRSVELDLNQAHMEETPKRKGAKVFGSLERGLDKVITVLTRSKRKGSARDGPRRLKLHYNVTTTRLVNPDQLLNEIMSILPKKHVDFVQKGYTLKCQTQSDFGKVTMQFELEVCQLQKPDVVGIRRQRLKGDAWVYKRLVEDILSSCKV
Sequence of Mitogen-activated protein kinase 1 (P28482 whole entry): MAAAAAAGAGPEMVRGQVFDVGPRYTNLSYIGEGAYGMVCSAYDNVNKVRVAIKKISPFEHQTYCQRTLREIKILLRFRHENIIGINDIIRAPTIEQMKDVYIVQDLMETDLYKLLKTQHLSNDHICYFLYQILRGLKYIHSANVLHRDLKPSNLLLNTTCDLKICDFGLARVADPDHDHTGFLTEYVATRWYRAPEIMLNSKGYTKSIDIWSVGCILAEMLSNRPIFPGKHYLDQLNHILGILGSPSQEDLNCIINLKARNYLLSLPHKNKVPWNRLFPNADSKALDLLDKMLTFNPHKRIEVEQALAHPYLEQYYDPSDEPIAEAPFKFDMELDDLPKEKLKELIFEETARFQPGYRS
Sequence of Cyclin-dependent kinase 9 (Homo sapiens) (P50750 whole entry, the tested form may be a part): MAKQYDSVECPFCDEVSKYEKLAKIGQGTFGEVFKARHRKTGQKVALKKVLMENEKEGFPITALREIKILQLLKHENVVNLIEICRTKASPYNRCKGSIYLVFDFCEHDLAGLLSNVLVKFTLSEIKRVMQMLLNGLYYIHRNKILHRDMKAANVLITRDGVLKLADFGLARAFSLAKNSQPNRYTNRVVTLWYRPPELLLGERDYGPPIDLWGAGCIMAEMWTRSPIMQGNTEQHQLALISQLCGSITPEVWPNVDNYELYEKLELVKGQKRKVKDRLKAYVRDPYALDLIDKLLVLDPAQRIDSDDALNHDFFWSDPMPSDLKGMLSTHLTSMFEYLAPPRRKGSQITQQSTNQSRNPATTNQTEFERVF
Sequence of Serine/threonine-protein kinase PLK1 (Homo sapiens) (P53350 whole entry): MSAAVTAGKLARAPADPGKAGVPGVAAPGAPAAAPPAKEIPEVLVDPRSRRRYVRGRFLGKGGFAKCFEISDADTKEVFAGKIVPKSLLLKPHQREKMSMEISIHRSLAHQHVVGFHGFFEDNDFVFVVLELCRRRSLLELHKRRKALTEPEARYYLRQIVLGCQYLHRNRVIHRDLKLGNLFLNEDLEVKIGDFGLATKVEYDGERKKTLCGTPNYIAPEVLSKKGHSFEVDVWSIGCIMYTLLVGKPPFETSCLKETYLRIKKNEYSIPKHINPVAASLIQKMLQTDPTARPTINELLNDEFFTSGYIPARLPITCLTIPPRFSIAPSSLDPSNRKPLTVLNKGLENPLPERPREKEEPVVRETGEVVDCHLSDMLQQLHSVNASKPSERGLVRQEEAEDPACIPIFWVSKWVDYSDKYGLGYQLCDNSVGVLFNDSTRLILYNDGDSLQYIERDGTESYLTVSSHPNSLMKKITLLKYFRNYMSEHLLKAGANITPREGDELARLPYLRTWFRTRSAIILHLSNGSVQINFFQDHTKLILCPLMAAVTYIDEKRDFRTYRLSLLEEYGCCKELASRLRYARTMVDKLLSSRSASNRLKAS
Sequence of Serine/threonine-protein kinase N2 (Homo sapiens) (Q16513 whole entry, looked up): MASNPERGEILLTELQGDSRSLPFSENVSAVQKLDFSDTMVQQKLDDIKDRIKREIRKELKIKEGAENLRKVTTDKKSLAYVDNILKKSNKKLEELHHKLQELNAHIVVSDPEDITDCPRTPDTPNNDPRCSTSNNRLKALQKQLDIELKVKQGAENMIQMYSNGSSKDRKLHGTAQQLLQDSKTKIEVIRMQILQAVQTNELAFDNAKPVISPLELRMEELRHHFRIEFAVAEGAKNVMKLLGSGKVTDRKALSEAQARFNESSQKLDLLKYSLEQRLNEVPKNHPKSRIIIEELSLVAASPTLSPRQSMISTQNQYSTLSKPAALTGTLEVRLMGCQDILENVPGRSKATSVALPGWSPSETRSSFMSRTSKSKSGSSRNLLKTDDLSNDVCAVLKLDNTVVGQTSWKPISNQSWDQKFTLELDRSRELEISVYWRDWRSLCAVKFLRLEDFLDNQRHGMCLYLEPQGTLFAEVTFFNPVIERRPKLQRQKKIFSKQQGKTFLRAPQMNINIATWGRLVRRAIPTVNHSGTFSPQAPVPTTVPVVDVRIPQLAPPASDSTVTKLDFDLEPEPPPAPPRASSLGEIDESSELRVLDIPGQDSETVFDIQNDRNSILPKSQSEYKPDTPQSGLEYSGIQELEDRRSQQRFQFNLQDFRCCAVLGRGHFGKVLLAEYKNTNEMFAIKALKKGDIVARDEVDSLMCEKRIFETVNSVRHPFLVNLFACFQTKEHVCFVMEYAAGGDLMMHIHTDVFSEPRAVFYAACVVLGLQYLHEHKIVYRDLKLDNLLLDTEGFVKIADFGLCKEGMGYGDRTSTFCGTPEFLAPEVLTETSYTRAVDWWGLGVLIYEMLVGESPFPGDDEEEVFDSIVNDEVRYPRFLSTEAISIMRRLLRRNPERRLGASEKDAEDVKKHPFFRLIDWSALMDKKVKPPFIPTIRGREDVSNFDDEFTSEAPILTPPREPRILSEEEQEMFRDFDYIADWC

## CC(C)c1cnn2c(NCc3ccccc3)cc(N[C@@H](CO)[C@H](O)CO)nc12
[1]
  AUC(0-t): 32000 ng·h/mL
[2]
  inhibition: Active
[3]
  inhibition: < 50%
[4]
  Activity: 101%
[5]
  Activity: 23%
[6]
  Activity: 82%
[7]
  inhibition: inactive
[8]
  inhibition: Active
[9]
  IC50: 1.04 µM
[10]
  Activity: 85%
[11]
  remaining at 1 µM: 83%
[12]
  Activity: 136%
[13]
  inhibition: < 50%
[14]
  AUC(0-t): 26400 ng·h/mL
[15]
  inhibition: Active
[16]
  Activity: 105%
[17]
  IC50: 3.73 µM
[18]
  Activity: 96%
[19]
  GI50: 0.3 µM
[20]
  Activity: 106%
[21]
  GI50: 0.1 µM
[22]
  Activity: 87%
[23]
  bioavailability: 88%
[24]
  Activity: 88%
[25]
  fraction unbound at 10 µM: 0.057
[26]
  Activity: 19%
[27]
  IC50: 2.45 µM
[28]
  IC50: 3.11 µM
[29]
  remaining at 1 µM: 29%
[30]
  inhibition: inactive
[31]
  Activity: 98%
[32]
  Activity: 68%
[33]
  inhibition in vivo at 5 mg/kg: 30%
